Calls of active or inactive are those of the source. No cut-off for these calls is given here.
Assays:
[1] = target: Apoptosis regulator Bcl-2 (Homo sapiens, UniProt P10415); assay: Inhibition of human Bcl-2 protein by ELISA
How it was run: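 ELISA competitive binding to Bcl-2 using a biotinylated Bim peptide as competitor; IC50 values.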

[2] = target: Induced myeloid leukemia cell differentiation protein Mcl-1 (Homo sapiens, UniProt Q07820); assay: Inhibition of human Mcl-1 protein by fluorescence polarization assay
Chain of Induced myeloid leukemia cell differentiation protein Mcl-1 (Q07820 whole entry): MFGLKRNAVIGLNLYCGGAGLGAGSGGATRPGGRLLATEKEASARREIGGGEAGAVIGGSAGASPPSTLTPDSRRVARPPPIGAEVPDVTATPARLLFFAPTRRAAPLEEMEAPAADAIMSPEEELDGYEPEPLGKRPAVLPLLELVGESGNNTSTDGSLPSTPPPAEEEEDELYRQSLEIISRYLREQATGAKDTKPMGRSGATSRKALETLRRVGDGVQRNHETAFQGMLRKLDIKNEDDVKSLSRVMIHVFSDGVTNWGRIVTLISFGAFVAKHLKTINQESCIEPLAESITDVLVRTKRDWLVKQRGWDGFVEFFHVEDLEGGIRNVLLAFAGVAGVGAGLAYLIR
How it was run: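 Mcl-1 binding by fluorescence-polarization competition assay; Ki values.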

MDA-MB-231 [3] = assay: Growth inhibition of human MDA-MB-231 2LMP cells after 4 days by WST-8 based assay; format: functional, cell-based; settings: MDA-MB-231, 96 h
How it was run: (§1)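 Cells grown with compound for 4 days, then cell growth read by WST-based assay; IC50 values. Both lines express high levels of Bcl-2, Bcl-xL and Mcl-1.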

PC-3 [4] = assay: Growth inhibition of human PC3 cells after 4 days by WST-8 based assay; format: functional, cell-based; settings: PC-3, 96 h; how it was run: as §1
MDA-MB-231 [5] = assay: Induction of apoptosis in human MDA-MB-231 2LMP cells assessed as cell viability at 1 uM after 4 days by trypan blue exclusion assay; format: functional; settings: MDA-MB-231, 96 h, read-out: Activity
How it was run: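 Cell death scored by trypan blue exclusion after 4 days of exposure at 0.3, 1 and 3 µM; percentage of dead cells reported with ± error.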

PC-3 [6] = assay: Induction of apoptosis in human PC3 cells assessed as Cell viability after 4 days by trypan blue exclusion assay; format: functional, cell-based
MDA-MB-231 [7] = assay: Induction of apoptosis in human MDA-MB-231 2LMP cells assessed as cell viability by trypan blue exclusion assay; format: functional, cell-based; settings: TDE = time-dependent effect
PC-3 [8] = assay: Induction of apoptosis in human PC3 cells assessed as cell viability by trypan blue exclusion assay; format: functional, cell-based; settings: TDE = time-dependent effect
MDA-MB-231 [9] = assay: Induction of apoptosis in human MDA-MB-231 2LMP cells by annexin-5/propidium iodide assay; format: functional, cell-based
How it was run: (§2)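 Four-day exposure, then apoptosis measured by annexin-V/propidium iodide staining and flow cytometry.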

PC-3 [10] = assay: Induction of apoptosis in human PC3 cells by annexin-5/propidium iodide assay; format: functional, cell-based; how it was run: as §2

Chain of Apoptosis regulator Bcl-2 (P10415 whole entry): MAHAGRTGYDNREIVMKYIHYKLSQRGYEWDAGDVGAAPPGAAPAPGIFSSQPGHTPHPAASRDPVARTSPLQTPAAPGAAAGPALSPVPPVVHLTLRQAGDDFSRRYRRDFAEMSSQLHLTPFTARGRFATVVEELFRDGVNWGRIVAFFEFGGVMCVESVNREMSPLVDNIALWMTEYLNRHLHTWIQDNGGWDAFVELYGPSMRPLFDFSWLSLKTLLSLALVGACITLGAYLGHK

Row | IC50 [1] [nM] | IC50 [2] [nM] | Ki [2] [nM] | IC50 (MDA-MB-231 [3]) [nM] | IC50 (PC-3 [4]) [nM] | Structure (SMILES) | viability at 1 µM (MDA-MB-231 [5]) [%] | Activity (PC-3 [6]) | Activity (MDA-MB-231 [7]) | Activity (PC-3 [8]) | Activity (MDA-MB-231 [9]) | Activity (PC-3 [10])
1 | 3400 | 3060 | 380 | 12900 | 12400 | CC(C)c1cc(C(=O)c2ccc(Oc3ccccc3)cc2)c(O)c(O)c1O |  |  |  |  |  | 
2 | 41600 | 36500 | 4600 | 30700 | 39300 | CC(C)c1cc(C(=O)c2ccccc2)c(O)c(O)c1O |  |  |  |  |  | 
3 | 290 | 1200 | 150 | 290 | 550 | O=C(c1ccc(Oc2ccccc2)cc1)c1cc(C(=O)c2cccc3ccccc23)c(O)c(O)c1O |  |  |  |  |  | 
4 | 2600 | 2670 | 340 | 4500 | 5700 | CC(C)C(=O)c1cc(C(=O)c2ccc(Oc3ccccc3)cc2)c(O)c(O)c1O |  |  |  |  |  | 

Row | Structure (SMILES) | IC50 [1] [nM] | IC50 [2] [nM] | Ki [2] [nM] | IC50 (MDA-MB-231 [3]) [nM] | IC50 (PC-3 [4]) [nM] | viability at 1 µM (MDA-MB-231 [5]) [%] | Activity (PC-3 [6]) | Activity (MDA-MB-231 [7]) | Activity (PC-3 [8]) | Activity (MDA-MB-231 [9]) | Activity (PC-3 [10])
5 | O=C(c1ccc(Oc2ccccc2)cc1)c1cc(C(=O)c2nc3ccccc3s2)c(O)c(O)c1O | 170 | 310 | 37 | 120 | 260 | 58 | Dose-dependent effect | tde | tde | Active | Active
6 | Cc1cc2c(C(C)C)c(O)c(O)c(C=O)c2c(O)c1-c1c(C)cc2c(C(C)C)c(O)c(O)c(C=O)c2c1O [GOSSYPOL] |  |  |  | 3700 | 2500 |  |  |  |  |  | 

From ChEMBL document CHEMBL1141593, “Acylpyrogallols as inhibitors of antiapoptotic Bcl-2 proteins” (J Med Chem, 2008)
